RanGTP-Imp inh: disruptors of Ran-importin-beta complex formation – biochemical, FRET, CFP-Ran, YFP-importin-beta, homogeneous, primary screen; cell-free CFP-Ran/YFP-importin-beta FRET ratio; inhibition, % (test concentration not listed); 1.1% of 300,000 active;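 active = more than half of the replicate wells show a fall in the fluorescence ratio signal beyond about 16%, limit read from the data, passing the limit was not always enough; inconclusive = exactly half of the replicate wells pass the set limit; inactive = fewer than half of replicates pass the limit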
Runt-SMMHC FRET: Runt domain-CBFb-SMMHC interaction inhibition; 0.74% of 220,000 active; Q01196+Q13951; inhibition, % at 20 µM; Cerulean-Runt/Venus-CBFb-SMMHC FRET ratio 530/480, 1 h;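 active = mean inhibition across duplicate retests at 20 µM reaching about 50%, limit read from the data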;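 note: inhibitors lower the FRET ratio by blocking Runt binding to CBFb-SMMHC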
VIM-2 inhibitor: blocks Pseudomonas aeruginosa VIM-2 metallo-beta-lactamase; 0.89% of 290,000 active; purified VIM-2, nitrocefin hydrolysis, epi-absorbance fluorescence; inhibition, % at 5.6 µM; AID 1527;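 active = inhibition above the mean of all tested compounds plus 3 SD, cutoff set per screening run, cut at about 7.5% in these data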;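 note: red hydrolysis product quenches plate fluorescence so inhibitors raise well fluorescence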
Runt-CBFb FRET: inhibitors of human RUNX1 Runt domain binding to CBFb; Q01196+Q13951; Cerulean-Runt/Venus-CBFb FRET ratio 530/480, 1 h; inhibition, % at 20 µM; 0.46% of 220,000 active;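 active = inhibition over about 50% at 20 µM in the single-dose screen, limit read from the data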
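Schedule: protein complex preformed 1 h, compound exposure 1 h, room temperature, dark; test system: Cerulean-labeled Runt domain protein; amount: 100 nM per protein; buffer or medium: Tris 50 mM pH 7.5, KCl, K2SO4, 0.01% BSA; read-out: loss of energy transfer signal; detection: FRET fluorescence; controls: 5 µM unlabeled CBFb as full-inhibition high control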
IMP-1 inhibitor: inhibitors of Pseudomonas aeruginosa IMP-1 metallo-beta-lactamase | purified IMP-1, nitrocefin hydrolysis, epi-absorbance fluorescence | inhibition, % at 5.6 µM | 0.45% of 290,000 active | AID 1556;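 active = inhibition above the mean plus 3 SD of all compounds in the same screening run, cut at about 4.5% in these data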
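System: Purified IMP-1 | Read-out basis: Percent enzyme inhibition | Controls: IMP-1 with DMSO as 0%, enzyme-free DMSO as 100% | Replicates: One well per compound | Doses: 5.6 µM nominal single concentration | Detection: Epi-absorbance fluorescence, 480 nm excitation, 530 nm emission | Incubation: 25 °C, 15 min preincubation, 25 min reaction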
VIM-2 inh confirm: VIM-2 inhibition, confirmation assay | shares compounds with IMP-1 inhibitor | purified VIM-2 enzyme, nitrocefin absorbance | inhibition, % at 5.6 µM | 73% of 200 active | AID 1860; in the data active = inhibition above about 8%
TEM-1 inh 2: blocks E. coli TEM-1 beta-lactamase, VIM-2 IMP-1 counter-screen; shares compounds with IMP-1 inhibitor; nitrocefin absorbance inhibition; inhibition, % at 5.6 µM; 50% of 200 active; AID 2184; in the data active = inhibition above about 0.66%
Target sequence (P62593 whole entry, looked up): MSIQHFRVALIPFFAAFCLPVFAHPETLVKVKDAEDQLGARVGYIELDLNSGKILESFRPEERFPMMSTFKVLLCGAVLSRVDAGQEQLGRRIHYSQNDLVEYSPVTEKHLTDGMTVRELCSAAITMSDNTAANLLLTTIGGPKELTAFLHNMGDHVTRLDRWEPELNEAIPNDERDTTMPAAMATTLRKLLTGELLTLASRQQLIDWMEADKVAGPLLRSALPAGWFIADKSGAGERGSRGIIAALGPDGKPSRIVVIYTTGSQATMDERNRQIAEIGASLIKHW
IMP-1 confirm: confirmation of P. aeruginosa IMP-1 metallo-beta-lactamase inhibitors; AID 2189; inhibition, % at 5.6 µM; 60% of 200 active; purified IMP-1 enzyme, absorbance substrate hydrolysis; shares compounds with IMP-1 inhibitor; in the data active = inhibition above about 4.9%
Numbers stand for hits; – = inactive; ? = inconclusive; · = not tested or not shown; + = active, no number. A selection: hits, their analogues and other compounds. The true share with any hit is near 2.6%.

SMILES | RanGTP-Imp inh | Runt-SMMHC FRET | VIM-2 inhibitor | Runt-CBFb FRET | IMP-1 inhibitor | VIM-2 inh confirm | TEM-1 inh 2 | IMP-1 confirm
CCNC(=O)c1ccc(NC(=O)CC2SC(N3CCCC3)=NC2=O)cc1 (stereo not given) | – | · | · | · | · | · | · | ·
Cc1nnc(NC(=O)c2nn(CC(C)C)c(=O)c3ccccc23)s1 | – | – | – | – | – | · | · | ·
N#CC(C#N)=C1C=C2C=C(N3CCOCC3)CCC2CC1 (stereo not given) | – | 86 | 20 | – | 17 | 64 | 76 | 60
O=C(Nc1sc2c(c1C(=O)O)CCC2)c1ccco1 | – | – | – | – | – | · | · | ·
COc1ccc(N=Nc2nc3cc(Br)c(Br)cc3n2C)c(OC)c1 | · | – | 10 | – | 9.3 | – | 5.6 | –
O=C(N/N=C/c1ccc(Br)s1)c1ccco1 | – | – | – | – | – | · | · | ·
Cc1cccc(NS(=O)(=O)c2ccc(C(=O)N3CCCC3)cc2)c1C | – | · | · | · | · | · | · | ·
COc1cccc(NC(=S)NC(=O)c2cccnc2)c1 | – | · | – | · | – | · | · | ·
CCOC(=O)c1c2c3c(cccc3n(C)c1=O)C(=O)c1ccccc1-2 | – | · | 15 | · | 21 | 20 | 1.4 | 7.9
O=C1C2C(c3ccccc3)C=CC(c3ccccc3)C2C(=O)N1c1ccccn1 (stereo not given) | – | – | 26 | – | 75 | 12 | – | 37
CC(C)N(C)Cc1nnnn1CC(=O)N(C)Cc1cccc(Cl)c1 | – | · | – | · | – | · | · | ·
CCc1ccc(S(=O)(=O)N2CCN(C(=O)C3CCN(C(C)=O)CC3)CC2)cc1 | – | · | – | · | – | · | · | ·
c1ccc(N2CCN(c3ncnc4c3oc3ccccc34)CC2)cc1 | – | – | – | – | – | · | · | ·
CCOC(=O)c1c2c3c(cccc3[nH]c1=O)C(=O)c1ccccc1-2 | – | – | – | – | – | · | · | ·
COC(=O)C1C(c2ccccc2)C=CC(c2ccccc2)C1C(=O)O (stereo not given) | ? | – | 8.7 | – | 61 | – | – | 39
CCOC(=O)NC(=O)C(/C=N/c1sccc1C(=O)OC)=C(\C)O | – | – | 7.8 | – | 8.6 | 10 | – | –
CCCc1cc(=O)oc2cc(OC(C)C(=O)NCCCn3ccnc3)ccc12 (stereo not given) | – | · | – | · | – | · | · | ·
O=C(Nc1ccc(Oc2ccc(C(=O)O)c(C(=O)O)c2)cc1)c1cccs1 | – | – | 21 | – | 5.4 | 25 | – | –
CC(=O)c1ccc(C(=O)Nc2sc3c(c2C(N)=O)CCN(Cc2ccccc2)C3)cc1 | 55 | · | 8.8 | · | 5.5 | – | 5.7 | –
CCC(C)Nc1nc(Cl)nc(N(C#N)CN2C(=O)c3ccccc3S2(=O)=O)n1 (stereo not given) | – | – | 13 | – | 18 | – | – | –
COc1ccc(Cl)cc1C(=O)Nc1cccc(-c2ccc3nncn3n2)c1 | – | – | 26 | – | 23 | 34 | 3.0 | 11
CN1CCN(C2=CC3=CC(=C(C#N)C#N)CCC3CC2)CC1 (stereo not given) | · | 88 | 58 | – | 67 | 62 | 66 | 63
c1ccc(-c2nc(NCc3ccco3)c3oc4ccccc4c3n2)cc1 | – | – | – | · | – | · | · | ·
COc1ccc2c(Cl)c(C(=O)NCCCn3ccnc3)sc2c1Cl | – | – | 26 | – | 35 | 45 | – | 57
CC(=O)OCCn1c2nc(=O)[nH]c(=O)c-2nc2cc(C)c(C)cc21 | – | – | 33 | – | 10 | 43 | 112 | 37
SMILES | RanGTP-Imp inh | Runt-SMMHC FRET | VIM-2 inhibitor | Runt-CBFb FRET | IMP-1 inhibitor | VIM-2 inh confirm | TEM-1 inh 2 | IMP-1 confirm
CCN(CC(=O)Nc1ccccc1OC)C(=O)c1cc(S(=O)(=O)N2CCCCCC2)ccc1OC | – | · | · | · | · | · | · | ·
CCC(c1c(C)n(C)n(-c2ccccc2)c1=O)c1c(C)n(C)n(-c2ccccc2)c1=O | – | – | 36 | – | 39 | – | – | –
C=CCNC(=O)N1CCC(c2nc3ccccc3s2)CC1 | – | · | – | · | – | · | · | ·
CCn1c(=S)sc2c(=O)n(CC(=O)Nc3ccccc3C(F)(F)F)c(C)nc21 | – | · | 21 | · | 41 | 19 | – | 24
CC(=O)Nc1cccc(NC(=O)CSc2nccn2Cc2ccccc2)c1 | – | · | – | · | – | · | · | ·
N#CC(C#N)=C1C=C2C=C(N3CCCCCC3)CCC2CC1 (stereo not given) | 45 | 83 | 38 | – | 38 | 64 | 92 | 58
Cc1cn2c(N)c(/C=C3\C=Nc4ccccc43)c(=O)nc2s1 | – | – | – | – | – | · | · | ·
CCOC(=O)c1cc2c(=O)n3cccc(C)c3nc2n(C)c1=N | · | – | – | – | – | · | · | ·
CC(c1ccccc1)n1c(-c2ccccc2F)n[nH]c1=S (stereo not given) | – | · | 9.1 | · | 6.4 | 11 | – | –
CCOC(=O)/C(=C\C=C1/Sc2ccccc2N1CC)C(C)=O | – | – | 8.5 | – | 7.8 | – | 0.7 | –
CCOC(=O)N1C(=O)c2cc(OC)ccc2S1(=O)=O | – | – | 9.4 | – | 38 | – | 1.5 | 5.3
CN(C)/C=C1\C=C2C(=O)c3ccccc3N2C1=O | – | – | 20 | – | 21 | 134 | + | 119
Cc1cccc(NC(=O)c2cc(-c3ccc(C)c(C)c3O)n[nH]2)c1 | – | · | – | · | – | · | · | ·
C=CCn1c(SCC(=O)NC2CCCC2)nnc1-c1ccncc1 | – | · | – | · | – | · | · | ·
O=C(CCN1C(=O)/C(=C/c2ccc(Cl)cc2)SC1=S)NCCCn1ccnc1 | – | · | 18 | · | 18 | 28 | 1.2 | 32
Cc1ccc2c(c1)c(/C=C/c1cc[n+](C)cc1)c(C)n2C | – | · | 26 | · | 8.4 | 31 | – | –
NC(=S)c1cc2ccc(O)cc2oc1=O | 147 | 82 | – | – | 4.5 | – | – | –
O=C1C2C(c3ccccc3)C=CC(c3ccccc3)C2C(=O)N1c1ccncc1 (stereo not given) | – | – | 25 | – | 65 | 11 | – | 29
Cc1ccc(C(=O)Nc2ncn[nH]2)cc1 | – | · | – | · | – | · | · | ·
COc1cccc(C2Nc3ccc4ccccc4c3C3=C2C(=O)CC(C)(C)C3)c1OCC(=O)O (stereo not given) | – | · | 9.5 | · | 11 | 8.1 | – | –
CCOC(=O)/C(=C/C=C1\Sc2ccccc2N1CC)C(C)=O | – | – | – | – | – | · | · | ·
CCN1CCN(C2=CC3=CC(=C(C#N)C#N)CCC3CC2)CC1 (stereo not given) | · | 86 | 55 | – | 72 | 62 | 67 | 58

From PubChem BioAssay
